Test results reported in the array DNA melting data of Ke et al. (doi:10.1101/2024.01.08.574731).

Tests used:
[1] = melting temperature; fluorescence melt of hairpins on a sequencing array, two-state fit, raised by 9.35 °C to match UV melts; conditions: sodium 0.088 M
Outline: (§1)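 Folding enthalpy and melting temperature come from bootstrapped two-state fits to Cy3 fluorescence of library hairpins carrying annealed Cy3 and quencher oligos on a sequenced MiSeq flow cell. Imaging was done in 50 mM Na-HEPES pH 8.0, 25 mM NaCl, stepping by 2.5 °C up to 60 °C, and signals were normalised to pre-quench Cy3 and to control constructs. Results of four replicates were combined by inverse variance, and fitted temperatures were raised by 9.35 °C to match UV melts.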

[2] = folding enthalpy; higher = less favourable; fluorescence melt of hairpins on a sequencing array, two-state fit; conditions: sodium 0.088 M
Outline: as §1

GAGACCGAAAGGTGGCTC ((((((....)))..)))
Tm [1]: 43.4 °C | folding enthalpy [2]: -19.2 kcal/mol

GAGACCGCGAAAGCGCTC (((..(((....))))))
Tm [1]: 26.6 °C | folding enthalpy [2]: -7.65 kcal/mol

GAGACCGGAAACAGTCTC (((((.(....).)))))
Tm [1]: 40.4 °C | folding enthalpy [2]: -27.5 kcal/mol

GAGACGACGAAAGTCCTC (((..(((....))))))
Tm [1]: 26.8 °C | folding enthalpy [2]: -16.7 kcal/mol

GAGACGCGAAAGCGACTC (((.(((....))).)))
Tm [1]: 66.4 °C | folding enthalpy [2]: -24.9 kcal/mol

GAGACGCGAAAGCGCCTC (((.(((....))).)))
Tm [1]: 58.7 °C | folding enthalpy [2]: -30.3 kcal/mol

GAGACGGGAAACCGTTTC ((.((((....)))).))
Tm [1]: 45.8 °C | folding enthalpy [2]: -23.4 kcal/mol

GAGACTGCGAAAGCACTC (((..(((....))))))
Tm [1]: 26.7 °C | folding enthalpy [2]: -9.86 kcal/mol

GAGACTGGAAACAGTCCC (.(((((....))))).)
Tm [1]: 44.9 °C | folding enthalpy [2]: -11 kcal/mol

GAGAGAACGAAAGTTCTC (((..(((....))))))
Tm [1]: 52.5 °C | folding enthalpy [2]: -14.7 kcal/mol

GAGAGACGAAAGTCCCTC (((.(((....))).)))
Tm [1]: 44.9 °C | folding enthalpy [2]: -25.8 kcal/mol

GAGAGAGAAATCTCTC ((((((....))))))
Tm [1]: 45.8 °C | folding enthalpy [2]: -27.6 kcal/mol

GAGAGCACGAAAGTGCTC (((..(((....))))))
Tm [1]: 64.1 °C | folding enthalpy [2]: -7.79 kcal/mol

GAGAGCCGAAAGGCCCTC (((.(((....))).)))
Tm [1]: 51.3 °C | folding enthalpy [2]: -18.3 kcal/mol

GAGAGCGAAAGCTACTC ((((((....))).)))
Tm [1]: 43.7 °C | folding enthalpy [2]: -14.5 kcal/mol

GAGAGCGAAAGCTTCCTC ((((((....)))..)))
Tm [1]: 27.3 °C | folding enthalpy [2]: -10.7 kcal/mol

GAGAGGACGAAAGTCCTC (((..(((....))))))
Tm [1]: 60.8 °C | folding enthalpy [2]: -8.73 kcal/mol

GAGAGGCGAAAGCCACTC (((.(((....))).)))
Tm [1]: 53.3 °C | folding enthalpy [2]: -20.6 kcal/mol

GAGAGGGCGAAAGCCCTC (((..(((....))))))
Tm [1]: 66.5 °C | folding enthalpy [2]: -6.41 kcal/mol

GAGAGGGGAAACCCCCTC (((.(((....))).)))
Tm [1]: 47.9 °C | folding enthalpy [2]: -14.9 kcal/mol

GAGAGGGGAAACCCTCCC (.(((((....))))).)
Tm [1]: 41.2 °C | folding enthalpy [2]: -13.7 kcal/mol

GAGAGGGGAAACCCTCTC (((((((....)))))))
Tm [1]: 63.5 °C | folding enthalpy [2]: -39 kcal/mol

GAGAGTGGAAACGCTTTC ((.((.(....).)).))
Tm [1]: 27.3 °C | folding enthalpy [2]: -9.25 kcal/mol

GAGATAGGAAACTATCTC (((((((....)))))))
Tm [1]: 53.1 °C | folding enthalpy [2]: -35 kcal/mol

GAGATCACGAAAGTGCTC (((..(((....))))))
Tm [1]: 29.9 °C | folding enthalpy [2]: -12.1 kcal/mol

GAGATCGAAAGATCTC ((((((....))))))
Tm [1]: 63.2 °C | folding enthalpy [2]: -38.2 kcal/mol

GAGATCGGAAACGACCTC (((.(((....))).)))
Tm [1]: 42.5 °C | folding enthalpy [2]: -29.8 kcal/mol

GAGATCGGAAACGATCCC (.(((((....))))).)
Tm [1]: 42.9 °C | folding enthalpy [2]: -12.9 kcal/mol

GAGATGCCGAAAGGCCTC (((..(((....))))))
Tm [1]: 32.1 °C | folding enthalpy [2]: -10.1 kcal/mol

GAGATGCGAAAGCACCTC (((.(((....))).)))
Tm [1]: 49 °C | folding enthalpy [2]: -23.9 kcal/mol

GAGATGGGAAACCACCTC (((.(((....))).)))
Tm [1]: 36.1 °C | folding enthalpy [2]: -31.1 kcal/mol

GAGATTCCGAAAGGACTC (((..(((....))))))
Tm [1]: 30.5 °C | folding enthalpy [2]: -12.2 kcal/mol

GAGATTGGAAACAACCTC (((.(((....))).)))
Tm [1]: 32 °C | folding enthalpy [2]: -21 kcal/mol

GAGATTGGAAACAGTCTC ((((.((....)).))))
Tm [1]: 40.8 °C | folding enthalpy [2]: -27.4 kcal/mol

GAGCAACGAAAGTTCTC (((.(((....))))))
Tm [1]: 35.6 °C | folding enthalpy [2]: -20.1 kcal/mol

GAGCAAGGAAACTTGCCC (.(((((....))))).)
Tm [1]: 41 °C | folding enthalpy [2]: -11 kcal/mol

GAGCACCGAAAGGTACTC (((.(((....))).)))
Tm [1]: 50 °C | folding enthalpy [2]: -36.7 kcal/mol

GAGCACGAAAGTGGACTC ((((((....)))..)))
Tm [1]: 48.7 °C | folding enthalpy [2]: -14.2 kcal/mol

GAGCACGAAAGTGGTCTC ((((((....)))..)))
Tm [1]: 60 °C | folding enthalpy [2]: -24 kcal/mol

GAGCACGGAAACACGCTC ((((..(....)..))))
Tm [1]: 37 °C | folding enthalpy [2]: -28.3 kcal/mol

GAGCAGCCGAAAGGCCTC (((..(((....))))))
Tm [1]: 31.7 °C | folding enthalpy [2]: -10.8 kcal/mol

GAGCAGGCGAAAGCCCTC (((..(((....))))))
Tm [1]: 31.7 °C | folding enthalpy [2]: -9.52 kcal/mol

GAGCATGGAAACATGCTC (((((((....)))))))
Tm [1]: 67.5 °C | folding enthalpy [2]: -37.1 kcal/mol

GAGCCAGAAATGGCTC ((((((....))))))
Tm [1]: 66.8 °C | folding enthalpy [2]: -32.4 kcal/mol

GAGCCCCGAAAGGGACTC (((.(((....))).)))
Tm [1]: 58.6 °C | folding enthalpy [2]: -35.2 kcal/mol

GAGCCCCGAAAGGGCCTC (((.(((....))).)))
Tm [1]: 47.3 °C | folding enthalpy [2]: -14.6 kcal/mol

GAGCCCGAAAGGGAACTC ((((((....)))..)))
Tm [1]: 47.5 °C | folding enthalpy [2]: -16.4 kcal/mol

GAGCCCGAAAGGGCCCTC ((((((....)))..)))
Tm [1]: 47.6 °C | folding enthalpy [2]: -9.76 kcal/mol

GAGCCCGGAAACGAGCCC (.((.((....)).)).)
Tm [1]: 29.1 °C | folding enthalpy [2]: -14 kcal/mol

GAGCCGACGAAAGTCCTC (((..(((....))))))
Tm [1]: 27.9 °C | folding enthalpy [2]: -8.43 kcal/mol

GAGCCGCGAAAGCGACTC (((.(((....))).)))
Tm [1]: 65.3 °C | folding enthalpy [2]: -26.2 kcal/mol

GAGCCGGGAAACCGACTC (((.(((....))).)))
Tm [1]: 49.5 °C | folding enthalpy [2]: -42.8 kcal/mol

GAGCGACGAAAGTCACTC (((.(((....))).)))
Tm [1]: 52.2 °C | folding enthalpy [2]: -25.9 kcal/mol

GAGCGCGGAAACACGCCC (.(((.(....).))).)
Tm [1]: 38.4 °C | folding enthalpy [2]: -12 kcal/mol

GAGCGCGGAAACACGCTC (((((.(....).)))))
Tm [1]: 56.2 °C | folding enthalpy [2]: -41.1 kcal/mol

GAGCGGCGAAAGCCACTC (((.(((....))).)))
Tm [1]: 58 °C | folding enthalpy [2]: -24.5 kcal/mol

GAGCGTGCGAAAGCACTC (((..(((....))))))
Tm [1]: 26.9 °C | folding enthalpy [2]: -5.83 kcal/mol

GAGCGTGGAAACACACCC (.(.(((....))).).)
Tm [1]: 25.4 °C | folding enthalpy [2]: -18.9 kcal/mol

GAGCTAGGAAACTGGCTC ((((.((....)).))))
Tm [1]: 51.9 °C | folding enthalpy [2]: -36.2 kcal/mol

GAGCTCACGAAAGTGCTC (((..(((....))))))
Tm [1]: 44.4 °C | folding enthalpy [2]: -20.8 kcal/mol

GAGCTCGGAAACGAACTC (((.(((....))).)))
Tm [1]: 44.9 °C | folding enthalpy [2]: -28.6 kcal/mol

GAGCTGCGAAAGCATCTC (((.(((....))).)))
Tm [1]: 46.8 °C | folding enthalpy [2]: -29.4 kcal/mol

GAGCTGGGAAACCAGCCC (.(((((....))))).)
Tm [1]: 46.9 °C | folding enthalpy [2]: -11.4 kcal/mol

GAGCTGGGAAACCGGTTC ((.(.((....)).).))
Tm [1]: 35.7 °C | folding enthalpy [2]: -23.3 kcal/mol

GAGCTTGGAAACAAACTC (((.(((....))).)))
Tm [1]: 35.8 °C | folding enthalpy [2]: -23.9 kcal/mol

GAGGAAACGAAAGTTCTC (((..(((....))))))
Tm [1]: 24.6 °C | folding enthalpy [2]: -13.3 kcal/mol

GAGGAAGGAAACTTCCCC (.(((((....))))).)
Tm [1]: 35.2 °C | folding enthalpy [2]: -11 kcal/mol

GAGGAAGGAAACTTTCTC (((.(((....))).)))
Tm [1]: 35.3 °C | folding enthalpy [2]: -28.9 kcal/mol
